Test results from ChEMBL document CHEMBL2384985 (Bioorg Med Chem Lett, 2013).
The source made the active and inactive calls. The calls are words filed in the database; no cut-off is given here.

What was measured:
Embryonic stem cell [1] = test: Induction of cardiomyogenic activity in human embryonic stem cells assessed as cell growth at 5 uM measured on day 15 by FACS analysis; assay type: functional, cell-based
Embryonic stem cell [2] = test: Induction of cardiomyogenic activity in human embryonic stem cells assessed as cardiomyocyte yield at 2 to 5 uM measured on day 15 by FACS analysis; assay type: functional, cell-based
Procedure, shortened: (§1)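 Nkx2.5eGFP/w transgenic hESC line (eGFP driven by cardiac progenitor marker Nkx2.5). Compound present from Day 0, the day of embryoid body formation, to Day 8. On Day 15 EBs were dissociated to single cells for FACS. Nkx2.5 was read as GFP expression, and α-MHC by MF20 primary antibody with FITC-conjugated secondary.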

Embryonic stem cell [3] = test: Induction of cardiomyogenic activity in human embryonic stem cells assessed as cardiomyocyte yield at 1 to 5 uM measured on day 15 by FACS analysis; assay type: functional, cell-based; procedure, shortened: as §1
[4] = (§2) Induction of cardiomyogenic activity in human embryonic stem cells assessed as cardiomyocyte yield at 5 uM measured on day 15 by FACS analysis relative to control; assay type: functional, Embryonic stem cell; procedure, shortened: as §1
Embryonic stem cell [5] = test: Induction of cardiomyogenic activity in human embryonic stem cells assessed as cardiomyocyte yield at 5 to 100 uM measured on day 15 by FACS analysis; assay type: functional, cell-based; procedure, shortened: as §1
[6] = Reduction of cardiomyogenic activity in human embryonic stem cells assessed as cardiomyocyte yield at 5 uM measured on day 15 by FACS analysis relative to control; assay type: functional, Embryonic stem cell; procedure, shortened: as §1
Embryonic stem cell [7] = test: as §2; assay type: functional; procedure, shortened: as §1
Embryonic stem cell [8] = test: Induction of cardiomyogenic activity in human embryonic stem cells assessed as cardiomyocyte yield at 5 to 15 uM measured on day 15 by FACS analysis; assay type: functional, cell-based; procedure, shortened: as §1

Q: Which Activity (Embryonic stem cell [1]) does the source give for `C[S+]([O-])c1ccc(-c2nc(-c3ccc(F)cc3)c(-c3ccncc3)[nH]2)cc1` (stereo not given) here?
A: The Activity was “Active”.

Q: With `Cc1cccc(-c2nc(-c3ccc(O)cc3)[nH]c2-c2ccncc2)c1` as the compound, how does the Activity (Embryonic stem cell [2]) read?
A: The Activity was “inactive”.

Q: With `Cc1cccc(-c2nc(-c3c(F)cccc3F)[nH]c2-c2ccncc2)c1` as the compound, how does the Activity (Embryonic stem cell [3]) read?
A: Its Activity is “inactive”.

Q: With `Cc1cccc(-c2nc(-c3ccc([S+](C)[O-])cc3)[nH]c2-c2ccncc2)c1` (stereo not given) as the compound, how does the Activity (Embryonic stem cell [1]) read?
A: Its Activity is “Active”.

Q: And the Ratio [4]?
A: The Ratio was 5.

Q: With `Cc1cccc(-c2nc(-c3ccccc3F)[nH]c2-c2ccncc2)c1` as the compound, how does the Activity (Embryonic stem cell [3]) read?
A: Its Activity is “inactive”.

Q: Which results are given for `C[S+]([O-])c1ccc(-c2nc(-c3ccc(F)cc3)c(C3=CCOCC3)[nH]2)cc1` (stereo not given)?
A: Activity (Embryonic stem cell [5]): inactive; Ratio [6]: 2

Q: Which results are given for `Cc1cccc(-c2nc(-c3ccc([S+](C)[O-])cc3)[nH]c2C2=CCOCC2)c1` (stereo not given)?
A: Activity (Embryonic stem cell [7]): Active; Activity (Embryonic stem cell [8]): inactive
